Among the data in ChEMBL document CHEMBL4513216, “Probing the Open Global Health Chemical Diversity Library for Multistage-Active Starting Points for Next-Generation Antimalarials” (ACS Infect Dis, 2020) are cytotoxicity values, retold here.

Each structure is given as a SMILES string.

The data set is described as follows: Toxicity liver stage against HepG2, at 10uM. In kind it is cell-based. The conditions noted are these: human, HepG2-A16-CD81EGFP cells; read-out: INHIBITION
Details: test concentration 10 uM, cell line HepG2-A16-CD81EGFP. The gist of the method:
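Uninfected HepG2-A16-CD81EGFP cells, 3 × 10^3 per well, 1536-well, plated on prespotted compound at 10 μM final, parasite-free screening media added to match infected plates; puromycin 10 μM positive, DMSO 0.5% negative; run in parallel with 48 h PbLuc assay at 37 °C, 5% CO2; viability by CellTiter-Glo luminescence, normalized to controls.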
Turning to `Cc1nc(C)c(CN2CCOC[C@H](Oc3ccc(S(C)(=O)=O)cc3)C2)s1`, the cytotoxicity at 10 µM worked out at 5.25%.

On to `CC(C)CC(NC(=O)c1ccco1)c1nnc2ccccn12` (stereo not given), for which the cytotoxicity at 10 µM was -6.21%.

On to `CN(Cc1ccccc1)CC1CC2(CO1)CN(c1nncs1)C2` (stereo not given), for which the cytotoxicity at 10 µM was determined as 13.7%.

On to `CS(=O)(=O)N1CCCC12CCCN(C(=O)c1ccnnc1)C2` (stereo not given), for which the cytotoxicity at 10 µM is -143%.

For `c1ccc(NCc2cn3c(n2)CN(Cc2nccs2)CC3)nc1`, the cytotoxicity at 10 µM is 10.4%.

As for `CC(O)CNC(=O)CCc1nc2ncccc2[nH]1` (stereo not given), the cytotoxicity at 10 µM was -3.5%.

In the case of `COc1ccc(C(=O)NCCCn2ccnc2)c(OC)n1`, the cytotoxicity at 10 µM worked out at 4.99%.

Take `O=c1nc(SCc2ccncc2)c2c(n1CCO)CCCC2`: the cytotoxicity at 10 µM was -23.8%.

As to `CCC(=O)Nc1c(C)nn(COc2cccc(F)c2)c1C`, the cytotoxicity at 10 µM was found to be 7.77%.

In the case of `CCn1cc(CN(C)S(=O)(=O)c2ccc(C(C)C)cc2)cn1`, the cytotoxicity at 10 µM turned out to be 20.1%.

As to `CCn1nccc1CNc1[nH]cnc2nc(C)nc1-2`, the cytotoxicity at 10 µM was -12%.

Consider `CSc1nc2ccsc2c(=O)n1CC(=O)N(C)C1CCCCC1`, for which the cytotoxicity at 10 µM was 0.773%.

As for `c1cc(-c2nn3c(CN4CCOCC4)nnc3s2)ccn1`, the cytotoxicity at 10 µM stood at 11%.

Turning to `COc1c(CC2CC(CO)=NO2)c(Br)c2c(c1OC)OCO2` (stereo not given), the cytotoxicity at 10 µM was -1.43%.

Turning to `CN1CCC(Cc2cnc(CNC(=O)Cc3cccc(F)c3)cn2)CC1`, the cytotoxicity at 10 µM was -2.67%.

As for `C=Cn1cc(CN2CCN(CC3(c4ccccc4)CC3)CC2)c(C)n1`, the cytotoxicity at 10 µM is 1.78%.

For `Cc1cc(C(F)(F)F)n2nc(C3CCCN(S(C)(=O)=O)C3)cc2n1` (stereo not given), the cytotoxicity at 10 µM is 1.49%.

As to `CS(=O)(=O)N1CCCC(Cc2cnc(Br)cn2)C1` (stereo not given), the cytotoxicity at 10 µM is 17.3%.

Take `O=C1Nc2ccccc2CC12CCCN2Cc1ccc(C(F)(F)F)cc1` (stereo not given): the cytotoxicity at 10 µM was 30.2%.

As to `CC(C)c1cc(Br)ccc1NC(=O)NC(C)(CO)CO`, the cytotoxicity at 10 µM came to 9.83%.

In the case of `CN(CC(C)(CO)CO)C(=O)Nc1cc(Cl)cc(Cl)c1`, the cytotoxicity at 10 µM worked out at 0.0988%.

Consider `CC(CO)NS(=O)(=O)c1cccc(C(C)C)c1` (stereo not given), for which the cytotoxicity at 10 µM is -20%.

In the case of `CC(C)(CNC(=O)C1(c2cccc(Br)c2)CCOCC1)C(=O)O`, the cytotoxicity at 10 µM amounted to 2.9%.

`CCc1ncc2c(n1)CN(Cc1nc(-c3ccco3)oc1C)CC2`: the cytotoxicity at 10 µM was 6.15%.

As to `Cc1noc(C)c1CN(C)C(=O)C1CCCc2ccccc21` (stereo not given), the cytotoxicity at 10 µM amounted to 2.45%.

Regarding `CN1CCC(NC(=O)c2cc(F)cc(Cl)c2O)C1=O` (stereo not given), the cytotoxicity at 10 µM was determined as 3.09%.

In the case of `COc1cc(NCCNC(=O)c2cscc2C)cc(OC)c1`, the cytotoxicity at 10 µM turned out to be 1.6%.

In the case of `Cc1occc1C(=O)NCC(=O)N(C)CCCOc1ccc(F)cc1`, the cytotoxicity at 10 µM was -41.9%.

Turning to `CC(Cc1cccc(F)c1)C(=O)NS(=O)(=O)c1ccc2c(c1)OCCO2` (stereo not given), the cytotoxicity at 10 µM is 9.83%.

Consider `O=C(NCc1nncn1C1CC1)C1(c2ccc(F)cc2)CCOCC1`, for which the cytotoxicity at 10 µM is -10.4%.

Consider `N#Cc1c(Cl)nsc1NCc1ccc(N2CCCC(C(N)=O)C2)cc1` (stereo not given), for which the cytotoxicity at 10 µM was -9.65%.

As to `COc1c(CNCc2ccccc2-n2ccnc2)c(C)nn1C`, the cytotoxicity at 10 µM amounted to 18.7%.

Regarding `Cc1cccc(NC(=O)CN(C)C(=O)c2ccc(OC(C)C)nc2)n1`, the cytotoxicity at 10 µM was -8.99%.

As for `CC(C)Oc1ncc(C(=O)N2CCC(N(C)C)CC2)cc1Cl`, the cytotoxicity at 10 µM is -4.09%.

Consider `CCN1CCN(C(=O)c2scnc2C)CC1`, for which the cytotoxicity at 10 µM is 11.7%.

With `COc1ccc(CNC(=O)NCC(=O)NC2CC2)c(C(F)(F)F)c1`, the cytotoxicity at 10 µM is 6.41%.

For `COC1CCCN(C(=O)NCC(F)F)C1` (stereo not given), the cytotoxicity at 10 µM is 7.51%.

For the compound `CN(CC(=O)N1CCCC1c1ccccn1)Cc1ccccc1` (stereo not given), the cytotoxicity at 10 µM is -0.51%.

`CCc1cc(CNC(=O)Nc2cc(F)ccc2N2CCCCC2)on1`: the cytotoxicity at 10 µM was -18.9%.

Take `O=C(CN1CCSC2(CCCCC2)C1)NCC(F)(F)F`: the cytotoxicity at 10 µM is -6.4%.

As to `Cc1cccc(-c2nnc(C(C)N3CCn4c(C)nnc4C3)o2)c1` (stereo not given), the cytotoxicity at 10 µM stood at 0.131%.

As to `Cc1csc(C(C#N)C(=O)NCc2cccnc2)n1` (stereo not given), the cytotoxicity at 10 µM stood at 9.6%.

Turning to `COCCNC(=O)CSc1nnc(OC(C)C)s1`, the cytotoxicity at 10 µM was -5.7%.

As for `O=C(Cc1ccccc1F)NCC1CCN(CCc2ccccc2)C1` (stereo not given), the cytotoxicity at 10 µM was -43.5%.

Consider `Cc1csc([C@@H]2C[C@@H]3CCN(Cc4cc(C)on4)C[C@H]3O2)n1`, for which the cytotoxicity at 10 µM was -106%.

For `COCCN1CCC2(CC1)CC(c1cccnc1)C(=O)N2C` (stereo not given), the cytotoxicity at 10 µM was found to be 7.26%.

Consider `Cc1cc(C(=O)NCC2OCCc3cn(CC4CC4)nc32)c(C)[nH]1` (stereo not given), for which the cytotoxicity at 10 µM came to 3.42%.

With `Cc1ccc(OC2(C(=O)NC(C)Cc3ccncc3)CCNCC2)cc1` (stereo not given), the cytotoxicity at 10 µM was -9.89%.

For `COC(=O)CNc1ccc(-c2nc(Cc3ccc(OC)cc3)no2)cn1`, the cytotoxicity at 10 µM is 1.06%.

Regarding `Cc1nccc(N[C@H]2CN(CCC(=O)NC3CCCC3)C[C@@H]2C2CC2)n1`, the cytotoxicity at 10 µM was -4.57%.

Take `CCn1c(N)nc2cc(C(=O)N3Cc4ccccc4C3)cnc21`: the cytotoxicity at 10 µM was -8.51%.

Take `COCc1cn(CC2CCN(Cc3cc(C)[nH]n3)CC2)nn1`: the cytotoxicity at 10 µM was -2.44%.

Turning to `CN(C)CCN1CC(C(=O)NCc2cccc(-n3cccn3)c2)CC1=O` (stereo not given), the cytotoxicity at 10 µM is -0.0342%.

In the case of `COCc1c(C(=O)N2CCCC(C(=O)c3nccn3C)C2)noc1C` (stereo not given), the cytotoxicity at 10 µM worked out at 15.8%.

Take `CC(C)=CCN1CCN(Cc2cc(C)n[nH]2)CC1CCO` (stereo not given): the cytotoxicity at 10 µM is 1.96%.

Consider `COCCN(Cc1c(C)nn(C)c1C)C(=O)C1COc2ccccc2C1` (stereo not given), for which the cytotoxicity at 10 µM was -3.87%.

On to `Cc1cc2[nH]c(=O)oc2cc1S(=O)(=O)N1C[C@@H](N(C)C)[C@H](C(C)C)C1`, for which the cytotoxicity at 10 µM was 0.234%.

On to `CC(C)N(CCO)C(=O)C1CCC(=O)N(CCc2ccc(Cl)cc2)C1` (stereo not given), for which the cytotoxicity at 10 µM is -8.27%.

`CC(C)(C)c1csc(CNC(=O)C2NCCc3[nH]cnc32)n1` (stereo not given): the cytotoxicity at 10 µM was -2.65%.

For `CN(CCCc1nccn1C)c1nccc(N2CCC(O)C2)n1` (stereo not given), the cytotoxicity at 10 µM was determined as 10.2%.

For the compound `CCN1CC(CN(C)Cc2nc(-c3ccc(F)cc3F)oc2C)CC1=O` (stereo not given), the cytotoxicity at 10 µM is -6.64%.

With `CN(Cc1cc2cc(F)ccc2[nH]1)C(=O)C1CC(=O)N(C2CCCC2)C1` (stereo not given), the cytotoxicity at 10 µM is -3.26%.

Turning to `CSCCCN1C[C@H](NC(=O)c2cc(C3CC3)on2)[C@@H](C2CC2)C1`, the cytotoxicity at 10 µM was determined as 2.72%.

Turning to `Cc1ccc(OC2(C(=O)O)CCN(C(=O)c3cc(C)oc3C)CC2)cn1`, the cytotoxicity at 10 µM was 0.0255%.

On to `C[C@@H]1CN(c2cc(N3CCC(O)CC3)ncn2)C[C@@]1(O)C1CCC1`, for which the cytotoxicity at 10 µM is -5.73%.

As to `COc1ccc([C@@H]2CN(C(=O)CCc3cc(Cl)no3)C[C@H]2N(C)C)cc1`, the cytotoxicity at 10 µM is 6.1%.

Take `CC(=O)Nc1ncc(S(=O)(=O)N2CCN(C3CCCCC3)CC2)s1`: the cytotoxicity at 10 µM was -4.5%.

On to `COCC(=O)N1CCC(C(=O)Nc2ccc(C(C)=O)cc2)CC1`, for which the cytotoxicity at 10 µM was determined as 1.73%.

Regarding `CC(C)c1nc(CN(C)C(=O)CNS(=O)(=O)c2cccs2)cs1`, the cytotoxicity at 10 µM is -6.46%.

As for `O=C(CN1CCCCCC1)NCc1cccnc1Oc1ccccc1`, the cytotoxicity at 10 µM was -11.1%.

Take `Cc1ccc(OCc2occc2C(=O)N2CC[C@H](CO)[C@@H](O)C2)cc1`: the cytotoxicity at 10 µM came to 14.3%.

For the compound `CC(C)C(=O)N1CCN(C(=O)c2cscn2)[C@H]2CS(=O)(=O)C[C@H]21`, the cytotoxicity at 10 µM is -7.15%.

As for `Cc1c[nH]c(CN(C)C(=O)c2cccc(CCC(C)(C)O)c2)n1`, the cytotoxicity at 10 µM was -6.85%.

For the compound `CNC(=O)c1cccc(C2CNCCN2C)c1` (stereo not given), the cytotoxicity at 10 µM was 2.91%.

As to `Cc1cc(CN2CCN(c3ccc4nncn4n3)C(C)C2)on1` (stereo not given), the cytotoxicity at 10 µM came out at 6.91%.

Regarding `Cc1ccc(C)n1C(C)C(=O)N1CCCN(Cc2cscn2)CC1` (stereo not given), the cytotoxicity at 10 µM was -8.36%.

As for `O=C1NCC(C(=O)Nc2ncc(Cc3ccc(F)cc3)s2)N1` (stereo not given), the cytotoxicity at 10 µM was determined as 0.639%.

`CCN(CC1CCOC1)C(=O)c1ccccc1N1CCOCC1` (stereo not given): the cytotoxicity at 10 µM is -13.6%.

Consider `CN(CCn1cccn1)S(=O)(=O)N1CCCC1c1ccco1` (stereo not given), for which the cytotoxicity at 10 µM is -9.56%.

Turning to `Cc1cc(CC(=O)N(CC2CN(C)CCO2)c2nccs2)no1` (stereo not given), the cytotoxicity at 10 µM is -7.49%.

Take `Cc1ccc(N2CCCC(NCc3cscn3)C2)nn1` (stereo not given): the cytotoxicity at 10 µM is -7.2%.

In the case of `Cc1cc(C[C@@H]2CCC[C@H]2NCc2cc(C)c(O)c(C)c2)on1`, the cytotoxicity at 10 µM turned out to be 3.37%.

Take `CN(Cc1cncnc1)[C@@H]1CN(C(=O)c2ccco2)[C@@H]2CCCO[C@H]12`: the cytotoxicity at 10 µM is -113%.

Regarding `CCc1ccc(CN2C[C@H](OCC(=O)N(C)C)[C@H]3COC[C@H]32)o1`, the cytotoxicity at 10 µM was 2.46%.

On to `Cc1ccc(CN2CCc3c(CN4CCCC4)n[nH]c3C2)s1`, for which the cytotoxicity at 10 µM stood at 4.41%.

With `COCC(=O)N1CCC2(CC1)CC(COC)N(Cc1ccccn1)C2` (stereo not given), the cytotoxicity at 10 µM was -101%.

Consider `CN(C)C(=O)C1CCN(C2CCN(CC3CCC3)CC2)CC1`, for which the cytotoxicity at 10 µM was 2.82%.

Consider `c1csc(CN2C[C@H](OCC3CCOCC3)[C@H]3COC[C@H]32)n1`, for which the cytotoxicity at 10 µM was -3.76%.

Regarding `CC(C)c1nn(C)c(Cl)c1CNCC(=O)N1CCN(C)CC1`, the cytotoxicity at 10 µM was determined as 2.2%.

`CN1CCO[C@@H]2CN(C(=O)Cc3cccs3)CC[C@@H]2C1`: the cytotoxicity at 10 µM was -103%.

Regarding `CCc1ncnc2c1CCN(Cc1ccc(OC)cc1)CC2`, the cytotoxicity at 10 µM is -0.00161%.

In the case of `c1ccc2c(c1)SCCC2NCc1ccc(N2CCOCC2)cc1` (stereo not given), the cytotoxicity at 10 µM was -4.86%.

On to `Cc1noc(C)c1CN1CC[C@H]2O[C@@H](C(=O)N3CCCC3)CC[C@H]21`, for which the cytotoxicity at 10 µM amounted to 3.35%.

Consider `CCc1nnc(SCC(=O)N2C[C@H]3CC[C@@H](C2)N(CC=C(C)C)C3)[nH]1`, for which the cytotoxicity at 10 µM is -6.18%.

Take `COCCNc1nc(C)nc2c1CCN(CC1CCC(N)CC1)CC2` (stereo not given): the cytotoxicity at 10 µM is -2.84%.
